This note sets out measurements from ChEMBL document CHEMBL4118021, “Studies of TAK1-centered polypharmacology with novel covalent TAK1 inhibitors” (Bioorg Med Chem, 2017).

Activity calls are given as the source filed them. The rule behind the calls is not given here.

The target in assay [1] is Nucleoside diphosphate kinase A/B (Homo sapiens) (UniProt P15531+P22392). The assay can be described thus: Binding affinity to NME1-NME2 in human NCI-H23 cells at 1 uM by mass spectrometry based pull down assay. The assay is classed as cell-based.
The target of assay [2] is Eukaryotic translation initiation factor 5B (Homo sapiens) (UniProt O60841). The assay can be described thus: Binding affinity to EIF5B in human NCI-H23 cells at 1 uM by mass spectrometry based pull down assay. Format: cell-based.
Assay [3] concerns the target T1, 80S Ribosome (Homo sapiens) (UniProt P08865+P42677+P62753+P15880+P23396+P61247+P62701+P22090+P46782+P62081+P62241+P46781+P46783+P62280+P25398+P62277+P62263+P62841+P62244+P62249+P08708+P62269+P39019+P60866+P63220+P62266+P62847+P62851+P62854+P62979+P62857+P62273+P62861+P39023+P36578+P46777+Q02878+P18124+P62424+P62917+P32969+P27635+P62906+P62913+P30050+P26373+P40429+P50914+P61313+P18621+Q07020+Q02543+P84098+P46778+P35268+P62829+P62750+P83731+P61254+P61353+P46776+P46779+P47914+P62888+P62899+P62910+P49207+P42766+P18077+Q9Y3U8+P83881+P61927+P61513+P63173+P62891+P62945+P05388+P05386). Kind of assay: Binding affinity to RPS24 in human NCI-H23 cells at 1 uM by mass spectrometry based pull down assay. The assay is classed as cell-based.

Assay [4] addresses Proteasome subunit beta type-6 (Homo sapiens) (UniProt P28072). Kind of assay: Binding affinity to PSMB6 in human NCI-H23 cells at 1 uM by mass spectrometry based pull down assay. Format: cell-based.
Assay [5] deals with Peroxiredoxin-6 (Homo sapiens) (UniProt P30041). The assay can be described thus: Binding affinity to PRDX6 in human NCI-H23 cells at 1 uM by mass spectrometry based pull down assay. Format: cell-based.
Assay [6] concerns the target RNA-binding protein 3 (Homo sapiens) (UniProt P98179). The assay can be described thus: Binding affinity to RBM3 in human NCI-H23 cells at 1 uM by mass spectrometry based pull down assay. Format: cell-based.
Assay [7] addresses DNA mismatch repair protein Msh2 (Homo sapiens) (UniProt P43246). Kind of assay: Binding affinity to MSH2 in human NCI-H23 cells at 1 uM by mass spectrometry based pull down assay. The assay is classed as cell-based.
Assay [8] has as its target StAR-related lipid transfer protein 7, mitochondrial (Homo sapiens) (UniProt Q9NQZ5). Kind of assay: Binding affinity to STARD7 in human NCI-H23 cells at 1 uM by mass spectrometry based pull down assay. Format: cell-based.
In assay [9] the target is Pyruvate dehydrogenase E1 component subunit beta, mitochondrial (Homo sapiens) (UniProt P11177). Kind of assay: Binding affinity to PDHB in human NCI-H358 cells at 1 uM by mass spectrometry based pull down assay. The assay is classed as cell-based.
The target in assay [10] is COP9 signalosome complex subunit 8 (Homo sapiens) (UniProt Q99627). Kind of assay: Binding affinity to COPS8 in human NCI-H358 cells at 1 uM by mass spectrometry based pull down assay. Format: cell-based.
Assay [11] has as its target WD repeat and HMG-box DNA-binding protein 1 (Homo sapiens) (UniProt O75717). The assay can be described thus: Binding affinity to WDHD1 in human NCI-H358 cells at 1 uM by mass spectrometry based pull down assay. Format: cell-based.
Assay [12] has as its target Cancer-related nucleoside-triphosphatase (Homo sapiens) (UniProt Q9BSD7). Kind of assay: Binding affinity to NTPCR in human NCI-H358 cells at 1 uM by mass spectrometry based pull down assay. The assay is classed as cell-based.
The target of assay [13] is Glutamate--cysteine ligase catalytic subunit (Homo sapiens) (UniProt P48506). Kind of assay: Binding affinity to GCLC in human NCI-H358 cells at 1 uM by mass spectrometry based pull down assay. The assay is classed as cell-based.
Assay [14] has as its target Aurora kinase B (Homo sapiens) (UniProt Q96GD4). Kind of assay: Binding affinity to AURKB in human NCI-H358 cells at 1 uM by mass spectrometry based pull down assay. Format: cell-based.
For assay [15], the target named is DNA replication licensing factor MCM6 (Homo sapiens) (UniProt Q14566). The assay can be described thus: Binding affinity to MCM6 in human NCI-H358 cells at 1 uM by mass spectrometry based pull down assay. Format: cell-based.
Assay [16] addresses Isocitrate dehydrogenase [NAD] subunit alpha, mitochondrial (Homo sapiens) (UniProt P50213). The assay can be described thus: Binding affinity to IDH3A in human NCI-H358 cells at 1 uM by mass spectrometry based pull down assay. Format: cell-based.
The target of assay [17] is Trafficking protein particle complex subunit 5 (Homo sapiens) (UniProt Q8IUR0). The assay can be described thus: Binding affinity to TRAPPC5 in human NCI-H358 cells at 1 uM by mass spectrometry based pull down assay. Format: cell-based.
The target of assay [18] is Uracil-DNA glycosylase (Homo sapiens) (UniProt P13051). Kind of assay: Binding affinity to UNG in human NCI-H358 cells at 1 uM by mass spectrometry based pull down assay. Format: cell-based.
Assay [19] deals with ADP-ribosylation factor-like protein 2 (Homo sapiens) (UniProt P36404). The assay can be described thus: Binding affinity to ARL2 in human NCI-H358 cells at 1 uM by mass spectrometry based pull down assay. The assay is classed as cell-based.
For assay [20], the target named is 5'-AMP-activated protein kinase catalytic subunit alpha-1 (Homo sapiens) (UniProt Q13131). The assay can be described thus: Binding affinity to PRKAA1 in human NCI-H358 cells at 1 uM by mass spectrometry based pull down assay. The assay is classed as cell-based.
Assay [21] addresses Bifunctional phosphoribosylaminoimidazole carboxylase/phosphoribosylaminoimidazole succinocarboxamide synthetase (Homo sapiens) (UniProt P22234). The assay can be described thus: Binding affinity to PAICS in human NCI-H358 cells at 1 uM by mass spectrometry based pull down assay. Format: cell-based.
In assay [22] the target is T1, 80S Ribosome (Homo sapiens). The assay can be described thus: Binding affinity to RPL9 in human NCI-H358 cells at 1 uM by mass spectrometry based pull down assay. Format: cell-based.
For assay [23], the target named is Poly(rC)-binding protein 2 (Homo sapiens) (UniProt Q15366). Kind of assay: Binding affinity to PCBP2 in human NCI-H358 cells at 1 uM by mass spectrometry based pull down assay. The assay is classed as cell-based.
The test system of assay [24] is NCI-H358. The assay can be described thus: Binding affinity to XRCC5 in human NCI-H358 cells at 1 uM by mass spectrometry based pull down assay. Format: cell-based.
Assay [25] has as its target 6-phosphogluconate dehydrogenase, decarboxylating (Homo sapiens) (UniProt P52209). Kind of assay: Binding affinity to PGD in human NCI-H358 cells at 1 uM by mass spectrometry based pull down assay.
Assay [26] has as its target Mitogen-activated protein kinase 12 (Homo sapiens) (UniProt P53778). Kind of assay: Inhibition of p38g in human SKCO1 cells at 1 uM after 4 hrs using biotin labeled DLKPGNLAVNEDCELK probe by mass-spectrometric analysis relative to control. Format: cell-based.
The test system of assay [27] is NCI-H358. The assay can be described thus: Antiproliferative activity against human NCI-H358 cells harboring KRAS G12C mutant after 72 hrs by CellTiter-Glo assay. The assay is classed as functional, cell-based. The essentials: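 NCI-H23 or NCI-H358 cells seeded at 2000 cells/well and grown 48 h before drug. Varying doses were added and cells incubated 72 h. Viability was read as CellTiter-Glo luminescence, and growth-inhibition IC50 was calculated from dose-response curves.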

Chain of Proteasome subunit beta type-6 (Homo sapiens) (P28072 whole entry): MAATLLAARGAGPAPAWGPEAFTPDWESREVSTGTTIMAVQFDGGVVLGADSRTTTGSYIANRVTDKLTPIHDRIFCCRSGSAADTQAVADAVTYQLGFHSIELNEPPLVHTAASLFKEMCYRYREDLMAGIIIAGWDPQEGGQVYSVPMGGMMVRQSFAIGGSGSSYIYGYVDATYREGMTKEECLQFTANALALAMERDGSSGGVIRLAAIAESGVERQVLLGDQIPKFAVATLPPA
Chain of 5'-AMP-activated protein kinase catalytic subunit alpha-1 (Homo sapiens) (Q13131 whole entry, looked up): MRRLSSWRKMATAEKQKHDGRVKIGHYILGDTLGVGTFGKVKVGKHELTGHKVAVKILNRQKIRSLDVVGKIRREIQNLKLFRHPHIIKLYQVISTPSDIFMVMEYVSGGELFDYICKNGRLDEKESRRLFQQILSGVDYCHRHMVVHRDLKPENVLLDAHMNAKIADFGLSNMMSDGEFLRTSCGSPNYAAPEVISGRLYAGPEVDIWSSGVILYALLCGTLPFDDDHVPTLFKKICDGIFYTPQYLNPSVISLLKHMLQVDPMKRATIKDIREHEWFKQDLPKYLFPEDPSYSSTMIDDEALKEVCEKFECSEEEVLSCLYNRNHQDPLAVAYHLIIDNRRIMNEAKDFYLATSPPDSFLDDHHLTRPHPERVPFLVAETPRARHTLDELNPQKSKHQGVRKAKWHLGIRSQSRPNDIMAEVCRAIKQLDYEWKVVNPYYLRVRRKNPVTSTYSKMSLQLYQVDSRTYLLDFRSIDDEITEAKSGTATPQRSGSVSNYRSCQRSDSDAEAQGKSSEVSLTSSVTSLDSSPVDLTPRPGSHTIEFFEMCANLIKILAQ
Chain of ADP-ribosylation factor-like protein 2 (Homo sapiens) (P36404 whole entry): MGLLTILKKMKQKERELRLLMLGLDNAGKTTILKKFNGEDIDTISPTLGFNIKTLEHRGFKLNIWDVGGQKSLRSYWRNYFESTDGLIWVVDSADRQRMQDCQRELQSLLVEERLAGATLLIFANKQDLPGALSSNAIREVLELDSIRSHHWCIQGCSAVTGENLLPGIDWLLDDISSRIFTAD
Chain of Aurora kinase B (Homo sapiens) (Q96GD4 whole entry): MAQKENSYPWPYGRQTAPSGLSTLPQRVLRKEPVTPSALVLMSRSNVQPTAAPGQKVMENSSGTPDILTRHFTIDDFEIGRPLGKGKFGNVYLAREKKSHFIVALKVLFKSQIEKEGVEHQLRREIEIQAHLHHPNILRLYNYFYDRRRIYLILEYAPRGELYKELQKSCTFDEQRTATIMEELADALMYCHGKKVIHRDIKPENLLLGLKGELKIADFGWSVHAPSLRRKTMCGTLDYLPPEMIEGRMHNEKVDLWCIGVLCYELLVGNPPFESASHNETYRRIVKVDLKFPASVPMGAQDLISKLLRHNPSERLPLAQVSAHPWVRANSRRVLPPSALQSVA
Chain of DNA mismatch repair protein Msh2 (Homo sapiens) (P43246 whole entry): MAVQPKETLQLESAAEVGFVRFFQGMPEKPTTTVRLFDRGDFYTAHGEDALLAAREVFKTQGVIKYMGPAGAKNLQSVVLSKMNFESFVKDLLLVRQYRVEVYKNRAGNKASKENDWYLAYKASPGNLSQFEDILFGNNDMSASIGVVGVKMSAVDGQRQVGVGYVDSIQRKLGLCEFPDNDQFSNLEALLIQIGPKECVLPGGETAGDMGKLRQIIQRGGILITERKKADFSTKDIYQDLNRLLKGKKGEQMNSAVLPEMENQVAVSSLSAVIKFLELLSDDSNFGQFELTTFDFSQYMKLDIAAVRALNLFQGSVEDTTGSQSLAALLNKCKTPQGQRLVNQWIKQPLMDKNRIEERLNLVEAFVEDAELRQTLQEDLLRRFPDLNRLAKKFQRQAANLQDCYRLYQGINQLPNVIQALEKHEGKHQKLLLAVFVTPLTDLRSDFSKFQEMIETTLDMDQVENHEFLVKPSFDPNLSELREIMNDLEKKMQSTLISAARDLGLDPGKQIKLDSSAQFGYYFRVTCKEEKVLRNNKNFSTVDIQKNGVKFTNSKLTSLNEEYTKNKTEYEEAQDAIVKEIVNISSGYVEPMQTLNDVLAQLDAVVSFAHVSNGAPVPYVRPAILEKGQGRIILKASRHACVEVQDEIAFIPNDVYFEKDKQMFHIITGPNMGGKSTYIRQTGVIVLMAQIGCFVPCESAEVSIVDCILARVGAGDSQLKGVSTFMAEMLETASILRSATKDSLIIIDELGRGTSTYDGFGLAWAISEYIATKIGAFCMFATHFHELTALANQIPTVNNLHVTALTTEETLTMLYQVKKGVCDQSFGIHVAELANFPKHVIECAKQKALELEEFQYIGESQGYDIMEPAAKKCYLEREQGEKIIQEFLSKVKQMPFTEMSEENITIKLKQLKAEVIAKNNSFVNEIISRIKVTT
Chain of Glutamate--cysteine ligase catalytic subunit (Homo sapiens) (P48506 whole entry): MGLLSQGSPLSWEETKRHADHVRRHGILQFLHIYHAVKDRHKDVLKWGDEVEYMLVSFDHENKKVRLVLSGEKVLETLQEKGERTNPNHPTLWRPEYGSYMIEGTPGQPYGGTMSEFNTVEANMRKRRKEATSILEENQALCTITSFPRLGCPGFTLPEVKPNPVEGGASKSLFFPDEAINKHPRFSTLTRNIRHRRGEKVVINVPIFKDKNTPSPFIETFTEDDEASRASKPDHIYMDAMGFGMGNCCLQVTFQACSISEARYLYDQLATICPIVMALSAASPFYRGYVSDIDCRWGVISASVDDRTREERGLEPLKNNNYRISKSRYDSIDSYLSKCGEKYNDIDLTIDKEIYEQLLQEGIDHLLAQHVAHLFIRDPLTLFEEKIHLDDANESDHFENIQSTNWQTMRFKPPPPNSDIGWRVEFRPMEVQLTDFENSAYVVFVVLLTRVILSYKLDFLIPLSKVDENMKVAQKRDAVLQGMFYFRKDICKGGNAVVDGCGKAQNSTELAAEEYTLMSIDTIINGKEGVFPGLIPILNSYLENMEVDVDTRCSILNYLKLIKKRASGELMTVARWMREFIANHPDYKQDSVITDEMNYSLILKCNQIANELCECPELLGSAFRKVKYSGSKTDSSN
Chain of Peroxiredoxin-6 (Homo sapiens) (P30041 whole entry): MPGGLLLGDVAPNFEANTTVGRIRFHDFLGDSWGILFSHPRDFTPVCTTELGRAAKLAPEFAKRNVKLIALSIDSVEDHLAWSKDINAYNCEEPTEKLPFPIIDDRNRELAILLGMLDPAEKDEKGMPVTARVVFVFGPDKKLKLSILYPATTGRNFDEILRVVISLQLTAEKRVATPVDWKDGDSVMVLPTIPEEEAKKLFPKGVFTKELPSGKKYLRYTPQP
Chain of Nucleoside diphosphate kinase A/B (Homo sapiens) (P15531 whole entry, looked up): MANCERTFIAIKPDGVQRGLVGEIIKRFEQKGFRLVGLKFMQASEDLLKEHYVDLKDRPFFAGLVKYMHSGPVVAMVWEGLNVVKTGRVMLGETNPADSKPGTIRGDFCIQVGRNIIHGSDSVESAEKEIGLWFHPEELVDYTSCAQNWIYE
Chain of Nucleoside diphosphate kinase A/B (Homo sapiens) (P22392 whole entry, looked up): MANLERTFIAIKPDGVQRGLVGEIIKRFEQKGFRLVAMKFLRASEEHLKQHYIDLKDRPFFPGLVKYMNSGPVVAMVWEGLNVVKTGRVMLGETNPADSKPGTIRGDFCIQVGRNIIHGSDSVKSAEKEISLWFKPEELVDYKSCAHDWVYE
Chain of COP9 signalosome complex subunit 8 (Homo sapiens) (Q99627 whole entry, one chain of several): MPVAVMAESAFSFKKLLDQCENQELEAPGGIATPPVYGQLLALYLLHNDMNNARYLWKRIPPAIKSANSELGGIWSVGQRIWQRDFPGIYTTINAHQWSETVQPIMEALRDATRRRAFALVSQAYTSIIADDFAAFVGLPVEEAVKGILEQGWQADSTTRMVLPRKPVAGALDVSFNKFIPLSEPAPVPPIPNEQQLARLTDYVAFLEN
Chain of Uracil-DNA glycosylase (Homo sapiens) (P13051 whole entry): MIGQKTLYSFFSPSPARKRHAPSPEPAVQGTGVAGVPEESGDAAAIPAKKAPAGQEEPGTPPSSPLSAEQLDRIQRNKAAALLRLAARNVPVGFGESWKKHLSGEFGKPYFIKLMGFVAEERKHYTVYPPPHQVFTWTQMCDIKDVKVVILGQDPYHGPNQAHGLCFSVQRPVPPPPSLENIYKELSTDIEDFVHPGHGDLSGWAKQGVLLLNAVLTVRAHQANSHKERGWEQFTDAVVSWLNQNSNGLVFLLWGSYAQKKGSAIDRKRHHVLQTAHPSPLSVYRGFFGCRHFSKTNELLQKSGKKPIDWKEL
Chain of DNA replication licensing factor MCM6 (Homo sapiens) (Q14566 whole entry): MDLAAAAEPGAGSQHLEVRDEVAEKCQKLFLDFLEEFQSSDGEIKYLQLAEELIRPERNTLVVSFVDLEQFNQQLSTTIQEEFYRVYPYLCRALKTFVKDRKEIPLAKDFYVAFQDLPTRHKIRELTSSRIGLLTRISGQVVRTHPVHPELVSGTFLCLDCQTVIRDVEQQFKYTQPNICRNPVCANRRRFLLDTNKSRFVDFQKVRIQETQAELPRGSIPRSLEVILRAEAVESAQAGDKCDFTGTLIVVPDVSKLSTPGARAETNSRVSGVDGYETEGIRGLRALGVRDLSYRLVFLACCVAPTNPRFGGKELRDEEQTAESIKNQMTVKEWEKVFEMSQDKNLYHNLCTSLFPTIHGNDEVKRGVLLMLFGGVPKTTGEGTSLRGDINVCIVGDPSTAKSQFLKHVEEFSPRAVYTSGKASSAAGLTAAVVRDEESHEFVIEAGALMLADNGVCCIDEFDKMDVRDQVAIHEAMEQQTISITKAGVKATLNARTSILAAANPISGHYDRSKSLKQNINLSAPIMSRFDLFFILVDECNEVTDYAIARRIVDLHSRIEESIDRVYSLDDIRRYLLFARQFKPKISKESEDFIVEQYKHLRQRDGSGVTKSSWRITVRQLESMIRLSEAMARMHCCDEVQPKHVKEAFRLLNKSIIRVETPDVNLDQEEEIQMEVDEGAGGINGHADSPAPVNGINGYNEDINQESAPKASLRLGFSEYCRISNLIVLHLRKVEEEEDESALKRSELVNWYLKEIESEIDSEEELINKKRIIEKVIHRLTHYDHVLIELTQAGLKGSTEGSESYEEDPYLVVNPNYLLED

For the molecule `C=CC(=O)Nc1ccccc1Nc1nc(Nc2ccc(N3CCN(CCOCCOCCOCCNC(=O)CCCC[C@@H]4SC[C@@H]5NC(=O)N[C@@H]54)CC3)cc2)ncc1Cl`, the outcome in assay [1], in [2], in assay [3], in assay [4], in assay [5] and in assay [6] was Active. Moreover, the result in [7], in [8], in assay [9], in assay [10], in assay [11] and in assay [12] was Active. The outcome in [13], in [14], in assay [15], in assay [16], in assay [17] and in assay [18] was Active. The result in assay [19], in assay [20], in [21], in [22], in assay [23] and in [24] was Active. Moreover, the result in assay [25] was Active.

In general, inhibition refers to the change of the read-out against control, counted positive when it falls. Consider `C=CC(=O)Nc1ccccc1Nc1nc(Nc2ccc(N3CCN(C)CC3)cc2)ncc1Cl`, for which the inhibition in assay [26] was -8.5%. Further, the result in [27] was Active.
